The array DNA melting data of Ke et al. (doi:10.1101/2024.01.08.574731)

Columns and labels:
[1] = melting temperature; fluorescence melt of hairpins on a sequencing array, two-state fit, raised by 9.35 °C to match UV melts; conditions: sodium 0.088 M
In short: (§1)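 Melting temperature and folding enthalpy were derived from bootstrapped two-state fits. The fitted temperatures were raised by 9.35 °C to agree with UV melts, and four replicates were combined by inverse variance. The underlying data were Cy3 fluorescence images of library hairpins, with annealed Cy3 and quencher oligos, on a sequenced MiSeq flow cell in 50 mM Na-HEPES pH 8.0, 25 mM NaCl, taken in 2.5 °C steps up to 60 °C, normalised to pre-quench Cy3 and to control constructs.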

[2] = folding enthalpy; higher = less favourable; fluorescence melt of hairpins on a sequencing array, two-state fit; conditions: sodium 0.088 M
In short: as §1

Sequence | Tm [1] [°C] | folding enthalpy [2] [kcal/mol]
GACGAACGAAAGTTTGTC (((.(((....))).))) | 54.2 | -43.7
GGAATCGAAAGATGTCC ((((((....))).))) | 32.5 | -15.6
GCTCTCGGAAACGAAAGC (((.(((....))).))) | 39.4 | -28.5
GCGTTTTGACGC ((((....)))) | 55.2 | -25.2
GATCCAACTCTGGATC ((((((....)))))) | 49.2 | -30.9
GGCGGCGAAAGCCGGGCC ((((((....)))..))) | 58.1 | -10.1
GATCAGGCCTCTGATC ((((((....)))))) | 52.1 | -49.2
GACGCCGGAAACGGTGTC (((.(((....))).))) | 63.9 | -45.9
GTTGGGGCGAAAGCCAAC (((..(((....)))))) | 46 | -16.5
GATCTATATATAGATC ((((((....)))))) | 46.4 | -46.8
GATCCTCCTAGGATC ((((((...)))))) | 54 | -39.2
GGCCGTGGAAACACAGCC (((.(((....))).))) | 50.1 | -36.8
GATCTATGAGTAGATC ((((((....)))))) | 45.5 | -40.3
GGTCCCGAAAGGGCCACC ((((((....)))..))) | 55 | -11.7
GGCTAAGGAAACTTGGCC (((.(((....))).))) | 50.4 | -29.6
GGTGTGGAAACACACC ((((((....)))))) | 66.6 | -30.2
GATCCGATGCGGATC ((((((...)))))) | 57.7 | -31
GATCAACGGATTGATC ((((((....)))))) | 39.5 | -28
GGACGACGAAAGTCCTCC (((.(((....))).))) | 45.4 | -19.4
GCACGCGGAAACGCATGC (((.(((....))).))) | 52.8 | -40.4
GGCCTAGGAAACTAGGTC (.(((((....))))).) | 51.6 | -33.7
GGTTTGGAAACAAACC ((((((....)))))) | 56.5 | -41.6
GAGTATGGAAACACACTC ((((.((....)).)))) | 31.7 | -24.9
GTCCAGGGAAACCTAGAC (((.(((....))).))) | 33.3 | -19

Sequence | Tm [1] [°C] | folding enthalpy [2] [kcal/mol]
GCTCTGCGAAAGCATGGC ((..(((....)))..)) | 40.1 | -19.6
GTTGACGGAAACGTTAAC (((.(((....))).))) | 47.1 | -27
GATCTGTGTACAGATC ((((((....)))))) | 56 | -47.9
GCCTTCGGAAACGAAAGC ((.((((....)))).)) | 40.4 | -22
GAATAGCGAAAGCTTTC (((.(((....)))))) | 33.7 | -11.6
GCTCCCGAAAGGGATAGC ((((((....)))..))) | 48.4 | -17.5
GGCTACGAAAGTATAGCC ((((((....)))..))) | 49.9 | -25.1
CGTGCGGAAACGCTTACG ((((((....)))..))) | 38.4 | -22.6
GATGCACGAAAGTGAATC (((.(((....))).))) | 50.8 | -23.4
GATCAGTCACCTGATC ((((((....)))))) | 49.6 | -36.4
GCATCCGAAAGGAACTGC ((((((....)))..))) | 33.5 | -17.1
GGAACCGGAAACGGTTTC (.(((((....))))).) | 54.5 | -21.3
CCTTAGAAATAAGG (((((....))))) | 28.6 | -10.5
GGTCGGACGAAAGTCACC (((..(((....)))))) | 30.6 | -12.7
GATACGCGAAAGCGCATC (((.(((....))).))) | 46.4 | -20.2
GCGTAACTACGC ((((....)))) | 57.1 | -25.4
GTCGACCGAAAGGTGGAC (((.(((....))).))) | 56.1 | -42.1
GATCCTCAGCAGGATC ((((((....)))))) | 48.8 | -33.2
GGATAGTCGAAAGACTCC (((..(((....)))))) | 33.1 | -13.6
GACGGCGGAAACGTCGTC ((((.((....)).)))) | 61.1 | -52.8
GCTGATCGAAAGATGAGC (((.(((....))).))) | 48 | -32.2
GAAAGCGAAAGCTCTTC ((((((....))).))) | 44.3 | -17.9
GCGCACGAAAGTGAACGC ((((((....)))..))) | 54.5 | -31.2
GATCCTTTGAGGATC ((((((...)))))) | 54.2 | -33.6

Sequence | Tm [1] [°C] | folding enthalpy [2] [kcal/mol]
GGACACGAAAGTGAGTCC ((((((....)))..))) | 44.8 | -21
GATCTGGATACAGATC ((((((....)))))) | 56.7 | -34
GTGCCTGGAAACGGGCAC (((((.(....).))))) | 65.5 | -36.8
GTGGGTCGAAAGACACAC (((.(((....))).))) | 63.5 | -47
GAGGAAGAAATTCCTC ((((((....)))))) | 47.7 | -25
GATCCATGCCTGGATC ((((((....)))))) | 51.6 | -36.2
GCTCAGCGAAAGCAGAGC ((((.((....)).)))) | 67.3 | -36.3
CGGCCGGAAACGGCCCCG ((((((....)))..))) | 35.4 | -6
GCCATGCGAAAGCTCGGC (((..((....))..))) | 52.5 | -23.6
GATCCATTGTTGGATC ((((((....)))))) | 52.2 | -44.2
GCGCTGCGAAAGCAAAGC ((..(((....)))..)) | 60 | -17.7
CTTGTGAAAACAAG (((((....))))) | 45.2 | -23.1
GGTTTGACGAAAGTCACC (((..(((....)))))) | 30.4 | -10.6
GCACCGGGAAACCAGTGC ((((.((....)).)))) | 49.4 | -32.1
GAAAGCGAAAGCTCGTTC ((((((....)))..))) | 25.9 | -9.57
GATCGATGCTTCGATC ((((((....)))))) | 54.9 | -41.9
GATCCCTCGGGGGATC ((((((....)))))) | 61.2 | -37.4
GCTGACGCGAAAGCGAGC (((..(((....)))))) | 47.1 | -13.9
GGCGACGGAAACGTCACC ((.((((....)))).)) | 54.7 | -33.5
GGCAAACGAAAGTTGCC (((.(((....)))))) | 59.6 | -33.3
GATCAACGTTTGATC ((((((...)))))) | 40.1 | -26.1
GCAGACGGAAACGCCTGC ((((.((....)).)))) | 56 | -51.1
GGTTGGAAACAACC (((((....))))) | 54.9 | -29.6
GCGGCCACGAAAGTGCGC (((..(((....)))))) | 52.7 | -17.4

Sequence | Tm [1] [°C] | folding enthalpy [2] [kcal/mol]
GCTGAGGCGAAAGCCAGC (((..(((....)))))) | 52.8 | -22.3
CCGTTGAAAAACGG (((((....))))) | 54.3 | -19.9
GATCCTCTGTAGGATC ((((((....)))))) | 51.8 | -36.2
GCATTGGGAAACTGATGC ((((..(....)..)))) | 38.8 | -30
GATCAATGCTTTGATC ((((((....)))))) | 47.5 | -39.7
GGATTCGAAAGAACATCC ((((((....)))..))) | 29.4 | -14.1
GTGCACGAAAGTGATCAC ((((((....)))..))) | 37.4 | -12.7
GGGGCCGAAAGGCATCCC ((((((....)))..))) | 54.9 | -13.9
GCTCGAGAAATCGAGC ((((((....)))))) | 66.5 | -37.4
GTGCTAGGAAACCAGCAC (((((.(....).))))) | 49.9 | -37
GATCTGGGACAGATC ((((((...)))))) | 58.1 | -35.5
CGTTCGGAAACGAGAACG ((((((....)))..))) | 41.2 | -27.9
TGCATGAAAATGCA (((((....))))) | 52 | -19.8
GGACGAGGAAACTCATCC (((.(((....))).))) | 36.7 | -27.4
GCGCTGCGAAAGCCGAGC ((.(.((....)).).)) | 50.8 | -23.2
GGTATCGAAAGATGTACC ((((((....)))..))) | 32.5 | -23.2
GAGATTGGAAACAATTTC ((.((((....)))).)) | 32.4 | -17.9
GCGGCGCGAAAGCTCGGC ((.(.((....)).).)) | 44.4 | -17.4
GATCGTTAGACGATC ((((((...)))))) | 52.9 | -34.8
GATCAACCCTTTGATC ((((((....)))))) | 46.1 | -39.2
GATCTGCCCTCAGATC ((((((....)))))) | 49.8 | -42.5
